Assay results reported in ChEMBL document CHEMBL4257580, “Tanshinone-IIA-Based Analogues of Imidazole Alkaloid Act as Potent Inhibitors To Block Breast Cancer Invasion and Metastasis in Vivo” (J Med Chem, 2018).

Experiments:
MDA-MB-231 = assay: Antiproliferative activity against human MDA-MB-231 cells after 72 hrs by MTT assay; assay type: functional, cell-based; settings: MDA-MB-231, 72 h
Outline: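 MDA-MB-231 cells grown in DMEM with 10% FBS and penicillin/streptomycin at 37 °C under 5% CO2. Seeded at 5×10^3 cells/well for 24 h, then exposed to compound across a concentration range for 72 h. MTT (5 mg/mL in PBS) added for 5 h, formazan dissolved in DMSO, absorbance read at 570 nm. Three repeats.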

L02 = assay: Antiproliferative activity against human L02 cells after 72 hrs by MTT assay; assay type: cell-based; settings: L02, 72 h
Outline: (§1)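 A549, HeLa, HepG2 and normal liver L02 cells kept in DMEM with 10% FBS at 37 °C under 5% CO2. Plated at 5×10^3 cells/well for 24 h, then treated with graded concentrations for 72 h. Viability measured by MTT reduction (5 h), formazan dissolved in DMSO and read at 570 nm. Three repeats.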

A549 = assay: Antiproliferative activity against human A549 cells after 72 hrs by MTT assay; assay type: functional, cell-based; settings: A549, 72 h; outline: as §1
HeLa = assay: Antiproliferative activity against human HeLa cells after 72 hrs by MTT assay; assay type: functional, cell-based; outline: as §1
HepG2 = assay: Antiproliferative activity against human HepG2 cells after 72 hrs by MTT assay; assay type: functional, cell-based; settings: HepG2, 72 h; outline: as §1

| SMILES | IC50 (MDA-MB-231) | IC50 (L02) | IC50 (A549) | IC50 (HeLa) | IC50 (HepG2) |
| --- | --- | --- | --- | --- | --- |
| Cc1coc2c3ccc4c(c3c3[nH]c(-c5ccccc5O)nc3c12)CCCC4(C)C | 20.2 µM | 51.9 µM | 4.9 µM | 84.3 µM | 26.3 µM |
| COc1ccc(-c2nc3c([nH]2)c2c4c(ccc2c2occ(C)c32)C(C)(C)CCC4)cc1 | 21.1 µM | 84 µM | 35.3 µM | 62 µM | 13.9 µM |
| Cc1coc2c3ccc4c(c3c3[nH]c(-c5cccc(C(F)(F)F)c5)nc3c12)CCCC4(C)C | 52.7 µM | 54.5 µM | 31.4 µM | 68.8 µM | 43.8 µM |
| Cc1coc2c3ccc4c(c3c3[nH]c(-c5ccccc5C(F)(F)F)nc3c12)CCCC4(C)C | 23.8 µM | 93.9 µM | 25.6 µM | 61 µM | 38.4 µM |
| COc1ccccc1-c1nc2c([nH]1)c1c3c(ccc1c1occ(C)c21)C(C)(C)CCC3 | 110 µM | 86.8 µM | 45.9 µM | > 300 µM | 126 µM |
| Cc1coc2c3ccc4c(c3c3[nH]c(-c5ccc(C(F)(F)F)cc5)nc3c12)CCCC4(C)C | 44.3 µM | 30.7 µM | 48.8 µM | 65.3 µM | 25.2 µM |
| COc1cccc(-c2nc3c([nH]2)c2c4c(ccc2c2occ(C)c32)C(C)(C)CCC4)c1 | 52.3 µM | > 300 µM | 40.1 µM | 67.8 µM | 28.4 µM |
| Cc1coc2c1C(=O)C(=O)c1c-2ccc2c1CCCC2(C)C [TANSHINONE IIA] | 116 µM | 78.5 µM | 53.2 µM | 193 µM | 65.7 µM |
| Cc1coc2c3ccc4c(c3c3[nH]c(-c5ccccc5[N+](=O)[O-])nc3c12)CCCC4(C)C | 23.6 µM | > 300 µM | 203 µM | 115 µM | 24.8 µM |
| Cc1coc2c3ccc4c(c3c3[nH]c(-c5cccc([N+](=O)[O-])c5)nc3c12)CCCC4(C)C | 48.8 µM | > 300 µM | 63.7 µM | > 300 µM | 33.9 µM |
| Cc1coc2c3ccc4c(c3c3[nH]c(-c5ccc([N+](=O)[O-])cc5)nc3c12)CCCC4(C)C | 30.7 µM | > 300 µM | 24.9 µM | 157 µM | 31 µM |
| Cc1coc2c3ccc4c(c3c3[nH]c(-c5cccc(O)c5)nc3c12)CCCC4(C)C | 25.5 µM | 32.9 µM | 18.4 µM | 52.6 µM | 37.1 µM |
| COc1cccc2c1C(=O)c1c(O)c3c(c(O)c1C2=O)C[C@@](O)(C(=O)CO)C[C@@H]3O[C@H]1C[C@H](N)[C@H](O)[C@H](C)O1 [DOXORUBICIN] | 8.53 µM | 3.6 µM | 3.4 µM | 8.66 µM | 4.3 µM |
